Experimental data: paper PMC9226493 (Nucleic Acids Research, 2022)

Assays:
UPEC 536 [1] = test: Minimal inhibitory concentration; type: cell-based, Escherichia coli; conditions: (KFF)3K-conjugated 10mer PNAs at concentrations ≤10 μM, 24 h
acpP^91::gfp RNA = test: In vitro translation of acpP::gfp RNA, western blot of AcpP1-17-GFP; type: biochemical, Escherichia coli; conditions: 10-molar excess of PPNA over template RNA; performed two times; listed as (KFF)3K-acpP
Method in brief: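 Target-gene fragment fused to gfp by overlap PCR, then T7 in vitro transcribed (3 h 45 min, 37°C; then DNase) and checked on 6% PAA/7 M urea gels. Heat-denatured RNA (1 pmol, 100 nM final) was pre-incubated with test compound at 37°C for 5 min. It was then translated in PURExpress for 2 h at 37°C. Water served as control. Analysis: 12% SDS-PAGE, anti-GFP western, Ponceau loading check, ImageJ signal relative to control.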

UPEC 536 [2] = test: Killing time kinetics; type: cell-based, Escherichia coli; conditions: 1.25 μM, UPEC 536 10^5 cfu/ml, within 24 h

Sequence	growth inhibition of UPEC 536 (UPEC 536 [1])	other results
KFFKFFKFFK [yidC 10mer PPNA]	did not trigger complete growth inhibition	
KFFKFFKFFK [csrA 10mer PPNA]	did not trigger complete growth inhibition	
KFFKFFKFFK [acpP 10mer PPNA]		effect on in vitro synthesis of AcpP1-17-GFP (acpP^91::gfp RNA): substantially inhibited
KFFKFFKFFK [scrambled 10mer PPNA]		abundance of living bacterial cells compared to the water control (UPEC 536 [2]): did not affect the abundance of living bacterial cells
KFFKFFKFFK [nusG 10mer PPNA]	did not trigger complete growth inhibition	
